We go through three compounds from ChEMBL document CHEMBL1127320, “Dual-action cephalosporins incorporating a 3'-tertiary-amine-linked quinolone” (J Med Chem, 1994).

Series [1] concerns the target T1, Penicillin-binding protein 1A (Escherichia coli K-12) (UniProt P02918).
T1 sequence (whole entry): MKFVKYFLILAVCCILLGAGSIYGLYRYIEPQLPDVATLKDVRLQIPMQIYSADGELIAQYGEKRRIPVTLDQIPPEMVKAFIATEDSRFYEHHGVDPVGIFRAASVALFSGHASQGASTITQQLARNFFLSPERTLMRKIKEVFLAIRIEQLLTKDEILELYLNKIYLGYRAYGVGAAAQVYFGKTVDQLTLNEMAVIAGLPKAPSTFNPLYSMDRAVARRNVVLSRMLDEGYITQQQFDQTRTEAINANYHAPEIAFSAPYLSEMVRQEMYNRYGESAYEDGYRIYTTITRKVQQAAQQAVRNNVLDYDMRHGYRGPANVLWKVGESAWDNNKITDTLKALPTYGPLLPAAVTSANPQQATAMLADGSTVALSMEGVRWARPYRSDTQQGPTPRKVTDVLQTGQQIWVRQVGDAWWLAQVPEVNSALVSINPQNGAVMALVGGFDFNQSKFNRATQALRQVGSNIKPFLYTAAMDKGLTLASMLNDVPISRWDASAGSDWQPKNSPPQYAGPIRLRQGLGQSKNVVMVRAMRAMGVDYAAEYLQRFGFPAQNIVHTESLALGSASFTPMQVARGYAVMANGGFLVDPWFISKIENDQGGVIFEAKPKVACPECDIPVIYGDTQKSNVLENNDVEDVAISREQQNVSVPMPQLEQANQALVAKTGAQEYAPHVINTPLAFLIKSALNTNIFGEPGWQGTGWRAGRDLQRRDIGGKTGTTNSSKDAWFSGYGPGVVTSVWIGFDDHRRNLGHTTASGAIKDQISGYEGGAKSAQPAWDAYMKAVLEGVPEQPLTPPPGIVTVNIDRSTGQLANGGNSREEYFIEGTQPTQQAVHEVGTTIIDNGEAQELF
Nature of the series: Affinity against penicillin binding protein 1a of Escherichia coli UB1005 (DC0) was evaluated. Summed up:
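Solubilized membranes from sonicated E. coli UB1005 were used. Binding to penicillin-binding proteins was measured as inhibition of [14C]penicillin G binding.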

The target in series [2] is T2, Penicillin-binding protein 1B (Escherichia coli K-12) (UniProt P02919).
T2 sequence (whole entry): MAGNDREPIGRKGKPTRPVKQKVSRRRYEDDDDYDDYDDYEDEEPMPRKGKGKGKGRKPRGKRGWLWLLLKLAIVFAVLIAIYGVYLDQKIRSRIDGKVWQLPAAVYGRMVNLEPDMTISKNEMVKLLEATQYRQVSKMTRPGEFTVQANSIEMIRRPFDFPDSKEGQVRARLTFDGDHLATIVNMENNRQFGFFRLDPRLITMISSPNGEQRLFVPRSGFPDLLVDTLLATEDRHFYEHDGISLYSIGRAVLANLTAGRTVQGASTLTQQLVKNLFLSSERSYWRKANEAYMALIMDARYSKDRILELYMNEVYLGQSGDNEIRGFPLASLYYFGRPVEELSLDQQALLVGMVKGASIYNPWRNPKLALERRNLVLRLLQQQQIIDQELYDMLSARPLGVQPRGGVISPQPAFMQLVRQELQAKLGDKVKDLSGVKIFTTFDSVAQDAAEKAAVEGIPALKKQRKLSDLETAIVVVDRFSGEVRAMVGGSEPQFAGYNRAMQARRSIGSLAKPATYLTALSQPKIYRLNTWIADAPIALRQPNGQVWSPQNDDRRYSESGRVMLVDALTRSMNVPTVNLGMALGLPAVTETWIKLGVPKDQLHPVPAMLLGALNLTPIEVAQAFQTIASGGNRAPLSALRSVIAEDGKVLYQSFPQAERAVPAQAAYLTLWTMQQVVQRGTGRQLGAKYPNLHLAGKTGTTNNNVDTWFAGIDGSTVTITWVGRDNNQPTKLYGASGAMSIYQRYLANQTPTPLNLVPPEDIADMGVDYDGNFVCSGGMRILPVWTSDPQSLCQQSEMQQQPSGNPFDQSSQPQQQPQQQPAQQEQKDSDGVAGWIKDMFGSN
Nature of the series: Affinity for penicillin binding protein 1b of Escherichia coli UB1005 (DC0) was evaluated. Further details: unit not given here. Summed up: (§1)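 Solubilised membranes from sonicated E. coli UB1005 served as the binding-protein source. Binding was read as inhibition of [14C]penicillin G binding.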

Series [3] has as its target T3, Peptidoglycan D,D-transpeptidase MrdA (Escherichia coli K-12) (UniProt P0AD65).
T3 sequence (whole entry): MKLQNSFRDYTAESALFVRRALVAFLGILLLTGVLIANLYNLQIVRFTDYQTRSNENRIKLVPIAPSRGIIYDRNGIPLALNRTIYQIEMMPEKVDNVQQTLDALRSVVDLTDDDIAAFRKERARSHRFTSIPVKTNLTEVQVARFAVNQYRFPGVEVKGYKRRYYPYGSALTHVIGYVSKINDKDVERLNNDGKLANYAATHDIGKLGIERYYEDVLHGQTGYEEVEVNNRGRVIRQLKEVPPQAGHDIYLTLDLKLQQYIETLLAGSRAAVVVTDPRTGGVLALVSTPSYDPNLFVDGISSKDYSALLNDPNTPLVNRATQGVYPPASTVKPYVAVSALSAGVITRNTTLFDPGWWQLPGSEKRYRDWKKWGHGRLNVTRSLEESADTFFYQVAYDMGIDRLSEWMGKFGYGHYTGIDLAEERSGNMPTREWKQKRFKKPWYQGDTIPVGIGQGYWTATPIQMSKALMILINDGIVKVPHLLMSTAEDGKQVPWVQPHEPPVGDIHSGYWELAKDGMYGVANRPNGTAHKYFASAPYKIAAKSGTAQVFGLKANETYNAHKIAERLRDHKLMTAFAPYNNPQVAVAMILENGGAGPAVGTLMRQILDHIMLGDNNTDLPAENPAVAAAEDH
The series can be described thus: Affinity for penicillin binding protein 2 of Escherichia coli UB1005 (DC0) was evaluated. The arrangement: unit not given here. In short, it runs like this:
as §1

In series [4] the test system is Escherichia coli. The series can be described thus: Minimum inhibitory concentration against E. coli UB1005 (DC0).
Series [5] has as its system Citrobacter freundii. Nature of the series: In vitro minimum inhibitory concentration was measured against Citrobacter freundii BS-16 (beta lactamase producer) strain. Type of series: functional. In short, it runs like this:
(§2)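 MICs were determined by agar dilution with 2-fold dilutions giving final 128–0.0156 µg/mL, extended to 0.000977 µg/mL where needed. Streptococci were tested on brain heart infusion agar plus 20 units/mL catalase, Proteus on Mueller-Hinton with 3% agar, and others on Mueller-Hinton agar. Inocula were 100-fold-diluted overnight cultures, about 3 × 10^4 CFU/spot, read after overnight incubation at 36 °C.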

For series [6], the system named is Escherichia coli. The series can be described thus: In vitro minimum inhibitory concentration was measured against Escherichia coli 257 strain. It counts as functional. In short, it runs like this: (§3)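 Streptococci were tested on brain heart infusion agar plus 20 units/mL catalase, Proteus on Mueller-Hinton with 3% agar, and others on Mueller-Hinton agar. Inocula were 100-fold-diluted overnight cultures, about 3 × 10^4 CFU/spot, read after overnight incubation at 36 °C.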

Series [7] concerns Escherichia coli. Nature of the series: In vitro minimum inhibitory concentration was measured against Escherichia coli TEM-1 (Beta lactamase producer) strain. Type of series: functional. In short, it runs like this: as §3
Series [8] concerns Enterobacter cloacae. Nature of the series: In vitro minimum inhibitory concentration was measured against Enterobacter cloacae p99 (beta lactamase producer) strain. Type of series: functional.
The subject of series [9] is Micrococcus luteus. Nature of the series: In vitro minimum inhibitory concentration was measured against Micrococcus luteus ATCC 9341 strain. It counts as functional. In short, it runs like this: as §3
Series [10] has as its target T1, Penicillin-binding protein 1A (Escherichia coli K-12). Nature of the series: Affinity for penicillin binding protein 1a of Escherichia coli UB1005 (DC0) was evaluated. The arrangement: unit not given here. In short, it runs like this: as §1
The subject of series [11] is Proteus vulgaris. Nature of the series: In vitro minimum inhibitory concentration was measured against Proteus vulgaris 1028BC (beta lactamase producer) strain. Type of series: functional. In short, it runs like this: as §3
Series [12] has as its system Streptococcus pneumoniae. The series can be described thus: In vitro minimum inhibitory concentration was measured against Streptococcus pneumoniae 6301 strain. Type of series: functional. In short, it runs like this:
as §3

In series [13] the test system is Streptococcus pyogenes. The series can be described thus: In vitro minimum inhibitory concentration was measured against Streptococcus pyogenes 4 strain. It counts as functional. Summed up:
as §3

Series [14] concerns Escherichia coli. The series can be described thus: Minimum inhibitory concentration for DC2, a permeability mutant. In short, it runs like this: as §2
The test system of series [15] is Penicillin-binding protein 3 (Escherichia coli). The series can be described thus: Affinity for penicillin binding protein 3 of Escherichia coli UB1005 (DC0) was evaluated.; (</=).
Series [16] is described as follows: Half life was measured as degradation by HPLC analysis. It counts as ADME.
Series [17] has as its system Escherichia coli. The series can be described thus: In vitro minimum inhibitory concentration was measured against Escherichia coli 257 strain; (</=). Type of series: functional. Summed up: as §2
Series [18] deals with Escherichia coli. The series can be described thus: In vitro minimum inhibitory concentration was measured against Escherichia coli ATCC 25922 strain.; (</=). Type of series: functional. Summed up: as §2
In series [19] the test system is Enterococcus faecalis. Nature of the series: In vitro minimum inhibitory concentration was measured against Enterococcus faecalis ATCC 29212 strain. It counts as functional. Summed up:
as §3

The subject of series [20] is Enterobacter cloacae. Nature of the series: In vitro minimum inhibitory concentration was measured against Enterobacter cloacae 5699 strain. Type of series: functional.
In series [21] the test system is Klebsiella pneumoniae. Nature of the series: In vitro minimum inhibitory concentration was measured against Klebsiella pneumoniae A strain. Type of series: functional. Summed up:
as §3

Series [22] relates to Proteus mirabilis. Nature of the series: In vitro minimum inhibitory concentration was measured against Proteus mirabilis 90 strain. Type of series: functional. In short, it runs like this:
as §3

Series [23] relates to Pseudomonas aeruginosa. The series can be described thus: In vitro minimum inhibitory concentration was measured against Pseudomonas aeruginosa 18S/H strain. Type of series: functional. In short, it runs like this: as §3
Series [24] relates to Pseudomonas aeruginosa. Nature of the series: In vitro minimum inhibitory concentration was measured against Pseudomonas aeruginosa 8780 strain. It counts as functional. Summed up: as §3
In series [25] the test system is Serratia marcescens. Nature of the series: In vitro minimum inhibitory concentration was measured against Serratia marcescens 1071(beta lactamase producer) strain. Type of series: functional. Summed up: as §3
Series [26] deals with Staphylococcus aureus. The series can be described thus: In vitro minimum inhibitory concentration was measured against Staphylococcus aureus 67-0 (Methicillin resistant) strain. Type of series: functional.
Series [27] concerns Staphylococcus aureus. Nature of the series: In vitro minimum inhibitory concentration was measured against Staphylococcus aureus 753 (Methicillin resistant) strain. It counts as functional.
Series [28] has as its system Staphylococcus aureus. Nature of the series: In vitro minimum inhibitory concentration was measured against Staphylococcus aureus smith strain. Type of series: functional.
Series [29] concerns Penicillin-binding protein 3 (Escherichia coli). The series can be described thus: Affinity for penicillin binding protein 3 of Escherichia coli UB1005 (DC0) was evaluated. Further details: unit not given here.

SMILES strings stand for the structures. Converted amounts (≈) assume the structure as drawn.

Turning to `CC(C)(O/N=C(\C(=O)N[C@@H]1C(=O)N2C(C(=O)[O-])=C(C[n+]3ccccc3)CS[C@H]12)c1csc(N)n1)C(=O)O`, the Binding affinity in series [1] is 10; in series [2] it was 10; in [3], over 100. The compound also yielded an MIC in series [4] of 0.125 mg/L (≈ 0.229 µM).
As to `O=C(O)C1=C(CN2CCN(c3cc4c(cc3F)c(=O)c(C(=O)O)cn4C3CC3)CC2)CS[C@@H]2[C@H](NC(=O)[C@H](O)c3ccccc3)C(=O)N12`, the MIC in [5] is 0.125 mg/L (≈ 0.184 µM); in [6], 0.125 mg/L (≈ 0.184 µM); in series [7] it was 0.125 mg/L (≈ 0.184 µM); in [8], 0.031 mg/L (≈ 0.0457 µM); in series [9], 0.031 mg/L (≈ 0.0457 µM); in series [11], 0.063 mg/L (≈ 0.093 µM). The MIC in [12] was 0.063 mg/L (≈ 0.093 µM); in series [13], 0.031 mg/L (≈ 0.0457 µM); in series [14], 2 mg/L (≈ 2.95 µM); in series [4], 4 mg/L (≈ 5.9 µM). For the same compound, the Binding affinity in series [10] is 100; in series [2] it was over 100; in series [3] it was over 100; in [15], under 0.1.
The compound `CCN1CCN(C(=O)N[C@@H](C(=O)N[C@@H]2C(=O)N3C(C(=O)O)=C(CN4CCN(c5cc6c(cc5F)c(=O)c(C(=O)O)cn6C5CC5)CC4)CS[C@H]23)c2ccc(O)cc2)C(=O)C1=O` gave a half-life in series [16] of 60 h. Further, the MIC was 0.063 mg/L (≈ 0.0732 µM) in series [5]; under 0.016 mg/L in [17]; under 0.016 mg/L in [18]; 0.031 mg/L (≈ 0.036 µM) in [7]; 16 mg/L (≈ 18.6 µM) in [19]; 0.125 mg/L (≈ 0.145 µM) in series [20]. Further, the MIC in [8] is at most 0.016 mg/L; in [21] it was 0.5 mg/L (≈ 0.581 µM); in [9], 0.5 mg/L (≈ 0.581 µM); in [22], 1 mg/L (≈ 1.16 µM); in series [23], 2 mg/L (≈ 2.32 µM); in [24] it was 8 mg/L (≈ 9.29 µM). For the same compound, the MIC in [11] worked out at 0.063 mg/L (≈ 0.0732 µM); in series [25], 0.25 mg/L (≈ 0.29 µM); in series [26], 16 mg/L (≈ 18.6 µM); in series [27], 2 mg/L (≈ 2.32 µM); in series [28], 2 mg/L (≈ 2.32 µM); in series [12], 0.125 mg/L (≈ 0.145 µM). In addition, the MIC is 0.125 mg/L (≈ 0.145 µM) in [13] and 0.25 mg/L (≈ 0.29 µM) in [14]. The Binding affinity was over 100 in series [10], over 100 in series [2], over 100 in [3] and 2 in series [29].
